Experimental data taken from ChEMBL document CHEMBL4513216, “Probing the Open Global Health Chemical Diversity Library for Multistage-Active Starting Points for Next-Generation Antimalarials” (ACS Infect Dis, 2020).

Assay: Toxicity liver stage against HepG2, at 10uM
Format: cell-based
Set-up: test concentration 10 uM, cell line HepG2-A16-CD81EGFP
Details: human, HepG2-A16-CD81EGFP cells; read-out: INHIBITION
How it was run: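 Uninfected HepG2-A16-CD81EGFP cells, 3 × 10^3 per well, 1536-well, plated on prespotted compound at 10 μM final, parasite-free screening media added to match infected plates; puromycin 10 μM positive, DMSO 0.5% negative; run in parallel with 48 h PbLuc assay at 37 °C, 5% CO2; viability by CellTiter-Glo luminescence, normalized to controls.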

Compound	cytotoxicity at 10 µM
Cc1ccccc1CN1CC[C@H](c2nnc(-c3cncn3C)o2)C1	5.08%
O=C1CC(c2ccsc2)c2cnn(C3CCCC3)c2N1 (stereo not given)	-0.524%
Cc1cc(=O)[nH]c(-n2nc(C)c(CCC(=O)NCc3ccco3)c2C)n1	-5.33%
O=c1ccc(-n2cccn2)nn1CCNS(=O)(=O)c1ccc(F)c(Cl)c1	1.48%
CCOCC1CN(Cc2ccc(F)cc2)Cc2nn(CC3CC3)cc21 (stereo not given)	7.43%
Cn1cc(CN2CC[C@H]3OCC[C@@H](C(=O)NCc4ccco4)[C@@H]3C2)cn1	6.79%
Cn1cc(CN2CCc3onc(COCC4CC4)c3C2)cn1	6.35%
Cc1cc(C(=O)N2CCn3cnc(COCC4CC4)c3C2)no1	1.85%
CCOCC1CN(C(=O)COc2ccccc2)Cc2cn(C)nc21 (stereo not given)	9.08%
O=C1CC(c2ccc3c(c2)OCO3)c2c(n3ccsc3nc2=O)N1 (stereo not given)	8.38%
O=C1CC(c2ccc3c(c2)OCO3)c2cn[nH]c2N1 (stereo not given)	13.3%
CC(C)(C)n1ncc2c1NC(=O)CC2c1ccccc1 (stereo not given)	19.2%
O=C([C@H]1C[C@H]2OCC[C@H]2N(Cc2ccncc2)C1)N1CCCCO1	-9.01%
Cc1nn(C)cc1CN1CCC(c2ncc(Cl)cc2S(C)(=O)=O)CC1	-0.1%
O=C(O)c1ccccc1-c1ccc(CN2CC(c3ccncn3)C2)o1	4.54%
CN1CCN([C@@H]2CN(C(=O)CCOc3ccccc3)C[C@H]2O)CC1	1.17%
Cn1cc(C2=NOC(C(=O)NC3(c4cccc(F)c4)CCCC3)C2)cn1 (stereo not given)	1.53%
CNc1cc(C2CCCN2Cc2ccccc2OCC(=O)O)ccn1 (stereo not given)	-0.645%
O=C(Nc1ccc(-c2csnn2)cc1)NC(CCO)C1CC1 (stereo not given)	15.6%
O=C(Nc1ccc(-c2ccccc2)cn1)C1CCCN1C(=O)C1CC1 (stereo not given)	-1.6%
CN1CCOC(CNCc2nc(-c3ccco3)no2)C1 (stereo not given)	3.54%
CC(C)(C)n1cc(CNC2CCN(C(=O)c3ccco3)CC2)cn1	-8.08%

Compound	cytotoxicity at 10 µM
COc1ccccc1CC1CCCN(C(=O)c2cc[nH]n2)C1 (stereo not given)	6.11%
COCC(C)NC(=O)N1CCN(S(C)(=O)=O)CC1 (stereo not given)	-6.53%
Cc1ccc(CNC(=O)c2ccc(=O)n(C)n2)c(OC2CCCC2)c1	5.25%
CC(C)c1ccccc1OCCNC(=O)N1CCC(CC(N)=O)CC1	3.2%
CC1CN(c2ncnc3c2cnn3C)CCN1c1nccs1 (stereo not given)	7.04%
Cc1nn(C)c(C)c1C1CCCN1CC(=O)N(C)c1nccs1 (stereo not given)	-1.32%
Cc1cc(COC(=O)[C@@H]2Cc3ccccc3CN2S(C)(=O)=O)no1	-9.87%
O=C1CN(C(=O)c2cc(Cl)ccc2F)c2ccccc2N1	79.6%
COC(=O)c1ccc(Cl)c(NS(=O)(=O)c2cnn(C)c2)c1	0.214%
O=C1NCC(C(=O)N(Cc2cccc(Br)c2)C2CC2)N1 (stereo not given)	1.56%
Cc1nn(C)c2ncc(S(=O)(=O)N3CCN4CCCC4C3)cc12 (stereo not given)	2.6%
COCC(=O)N1CCN(Cc2nnc(C(C)(C)C)o2)CC1	7.66%
O=C(C(CNCc1cccs1)c1ccccc1)N1CCOCC1 (stereo not given)	0.142%
O=C(NCc1ccoc1)NC1CCN(c2ncccn2)CC1	6.36%
CCc1cnc(CN(C)C2CCN(CC3CCOCC3)C2)o1 (stereo not given)	-13.4%
Cc1nccn1-c1cc(CNC(=O)c2ccnc(N(C)C)c2)ccn1	2.32%
CC(C)c1nnc(NCc2ccsc2)o1	-0.19%
COC(=O)CN(C(=O)c1ccc(-n2ccnc2)cc1)C1CC1	-5%
O=C(N1CCOCC1)N1CCN(c2ccnc3ccsc23)CC1	-4.48%
COCCn1ccc2ccc(NC(=O)NCc3noc(C)n3)cc21	7.36%
CCC(C)NC(=O)c1ccc(NC(=O)CCCn2cncn2)c(C)c1 (stereo not given)	-10.7%
O=C(c1cc[nH]n1)N(Cc1cccc(O)c1)CC1CC1	8.27%

Compound	cytotoxicity at 10 µM
Cc1nc(CNC(=O)Nc2cc(F)ccc2OC(F)F)no1	0.311%
CC(C)N(CCCNC(=O)C1CC(=O)N(C)C1)S(C)(=O)=O (stereo not given)	8.35%
COC(=O)c1ccc(Cn2cnc(C#N)n2)cc1	-4.74%
CS(=O)(=O)CC1(CNc2cc(C#N)c3cc(Cl)ccc3n2)CC1	-4.06%
O=C(c1cc(F)ccc1O)N1CCN(C(=O)C2CCC2)CC1	1.22%
CC(C)(C)c1n[nH]cc1CNC1CCC(O)CC1 (stereo not given)	2.33%
CCN(CC)S(=O)(=O)c1ccc(CNC(=O)c2cc(C)on2)cc1	27.4%
CC(C)COCC(NC(=O)CSc1nnc[nH]1)c1ccco1 (stereo not given)	11.4%
O=C(NCCc1nnc2n1CCCCC2)N1CCC2(CCOC2)C1 (stereo not given)	4.18%
Cc1csc(C2CCCN(C(=O)c3ccc(=O)n(C)n3)C2)n1 (stereo not given)	6.76%
CCOC[C@@]12CCC[C@@H]1CN(C(=O)c1ccc(OC)cc1)C2	-108%
CC(C)CN1Cc2c(C(=O)N(C)C)ncn2-c2ccccc2S1(=O)=O	3.63%
O=C(O)c1cn(CC2CCCN(c3cnc4ccccc4n3)C2)nn1 (stereo not given)	1.57%
COc1nc2c(cc1C(=O)N(C)Cc1n[nH]c3c1CCCC3)CCC2	-1.89%
Cc1ccc(-c2cnnc(N3CCCC3c3nonc3C)n2)o1 (stereo not given)	5.46%
Cc1cccc(CN2CCN(c3nc(CO)cs3)CC2)c1	-11.6%
CO[C@H]1CN(C(=O)c2nc(-c3ccccc3)[nH]c2C)CC[C@H]1N	11.5%
CCc1cnc(C)nc1NCCN1CCCC(C(N)=O)C1 (stereo not given)	-2.54%
COc1ccc(Cl)cc1CN(C)C(=O)CN1C(=O)OC[C@@H]1C(C)C	-4.29%
Cn1ccnc1-c1cn(Cc2cn3c(n2)SCC3)nn1	-0.773%
O=C(O)[C@@H]1CN(C(=O)CN2Cc3ccccc3C2)C[C@H]1c1ccncc1	4.85%
CN(CC(=O)N1CCC(OCc2cccnc2)CC1)c1ccccc1	7.56%

Compound	cytotoxicity at 10 µM
Cc1nc(C(C)NC(=O)c2cn(CCC3CCCCC3)nn2)n[nH]1 (stereo not given)	9.21%
O=C(N[C@@H]1CCN(c2nccc3ccccc23)C[C@H]1O)c1cnccn1	-6.71%
Cc1nnsc1C(=O)NCc1cccnc1N1CCc2ccccc2C1	10.8%
CCCc1cc(N2CCC(Cc3cccc(C(N)=O)c3)C2)nc(C)n1 (stereo not given)	-1.62%
O=C1CN(c2cc(-c3ccccc3F)nc3ccnn23)CCCN1	2.77%
CNc1cc(-c2cccc(CN)c2)c2cc[nH]c2n1	-3.23%
CC(C)n1cc(C(=O)NCC(CO)Cc2cccs2)cn1 (stereo not given)	7.64%
CC(C)N1CCCC2(CCN(C(=O)CCCn3cccn3)C2)C1=O (stereo not given)	0.264%
O=C(Cc1ccc(F)cc1)NCCNCc1cccc(O)c1	-10.4%
CNS(=O)(=O)c1cccc(C(=O)N(C)Cc2ccsc2)c1	4.04%
CCc1nnc2n1CCN(C(=O)c1cc(C)n(-c3ccccc3)c1C)C2	-8.7%
O=C(CCc1ccc(Cl)s1)NCc1nnc2n1CCCCC2	-6.1%
CCCc1nc(CN2CCOC(Cn3cncn3)C2)cs1 (stereo not given)	-8.44%
COCCCNC(=O)CN(C)C(=O)c1cc2cc(C)ccc2nc1C	-10.2%
Cc1nc(C)n(C2CCCN(C(=O)c3ccc(OC(C)C)nc3)C2)n1 (stereo not given)	-5.92%
O=C(NC1CC1)C(c1ccccc1)N1CCn2c(nnc2C2CC2)C1 (stereo not given)	-6.22%
CCOc1ccc(Cl)c(C(=O)NCCc2ncc[nH]2)n1	-11.2%
Cn1ccc(CN2CCC(NC(=O)C3CCCCC3)CC2)cc1=O	-13%
Fc1ccc(OCCCN2CCCC(Cn3cncn3)C2)cc1 (stereo not given)	-7.81%
O=C(c1cnc(-c2ccco2)s1)N1CCCCC1Cn1cccn1 (stereo not given)	-5.83%
N#Cc1ccc(OCC(O)CN2CCC(Cn3cccn3)CC2)cc1 (stereo not given)	-0.775%
CN(Cc1ccsc1)C(=O)CN1CCOC(Cn2cncn2)C1 (stereo not given)	-1.14%

Compound	cytotoxicity at 10 µM
O=C(NCc1nnc2n1CCCC2)N1CCc2sccc2C1	-9.78%
CC(CC(=O)NS(=O)(=O)c1ccc2c(c1)OCCO2)c1ccc(F)cc1 (stereo not given)	-31.6%
CCc1nc(C2CCCN2CC(=O)Nc2sc(C)c(C)c2C)no1 (stereo not given)	-10.9%
CC(=O)NCCNC(=O)c1sc(-c2ccc(Cl)s2)nc1C	-1.28%
CCS(=O)(=O)c1ccccc1N1CCC(NC(C)=O)CC1	-5.31%
CCC(NC(=O)CC(F)(F)F)c1ccccc1OCC(=O)N1CCCC1 (stereo not given)	0.145%
COc1ccccc1CC(=O)NCc1c(C)nc2cc(=O)[nH]n2c1C	-6.8%
COCCNc1ccc(CNC(=O)Nc2cn[nH]c2)cc1	-2.68%
Cc1cc(C)n(CC2CCCCN2C(=O)c2ccc3c(c2)OCO3)n1 (stereo not given)	5.44%
OC(COCc1ccccc1F)CN1CCc2c(ncn2C2CC2)C1 (stereo not given)	2.86%
CCCc1nc(C)c(C(=O)NCCN2CCN(CC)CC2)s1	-10.6%
CCc1nc(C2CCCN2Cc2nnc(Cc3ccccc3)o2)no1 (stereo not given)	-0.313%
COCC1CN(C(=O)COc2ccc(C)cc2)Cc2cn(C)nc21 (stereo not given)	2.49%
CN(C)CCN1C(=O)CCCC12CCCN(C(=O)c1ccncc1)C2 (stereo not given)	-1.31%
Cc1nc(CN2C[C@@H]3CN(c4ncc(F)cn4)C[C@@H]3C2=O)cs1	-0.673%
CCS(=O)(=O)N1CCC2(CC1)COC(COc1cccnc1)C2 (stereo not given)	10.6%
CS(=O)(=O)N1CCOCC2(CCN(c3ccccn3)C2)C1 (stereo not given)	14.3%
O=C(c1ccccc1)N1CCC[C@]2(C[C@@H](Oc3ncccc3F)CO2)C1	-1.78%
Cc1nn(C)c(N2CCOCC2)c1CNC1CCc2cc(F)ccc21 (stereo not given)	-9.95%
CN(C)C[C@H]1OC[C@@H]2CN(C(=O)NCc3cccnc3)CC[C@@H]21	3.86%
NCC1[C@H]2CN(Cc3ccccc3)C[C@@H]12 (stereo not given in full)	4.78%
Cn1cc(CCC(=O)N2C[C@H]3CC[C@@H](C2)N(Cc2ccccn2)C3)cn1	-1.95%
